Source: ChEMBL document CHEMBL1151739, “Probes for narcotic receptor mediated phenomena. 37. Synthesis and opioid binding affinity of the final pair of oxide-bridged phenylmorphans, the ortho- and para-b-isomers and their N-phenethyl analogues, and the synthesis of the N-phenethyl analogues of the ortho- and para-d-isomers” (J Med Chem, 2008)

Tests used:
[1] = biological target: T1, Mu-type opioid receptor (Homo sapiens, UniProt P35372); assay: Displacement of [125I]IOXY from human recombinant mu opioid receptor expressed in CHO cells; assay type: cell-based
In short: (§1)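 Radioligand displacement run in CHO cells stably transfected to express the μ-, δ- or κ-opioid receptor, each receptor in its own line. The method follows the authors' earlier procedure. Each value comes from n=3 determinations.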

[2] = biological target: Kappa-type opioid receptor (Homo sapiens, UniProt P41145); assay: Displacement of [125I]IOXY from human recombinant kappa opioid receptor expressed in CHO cells; assay type: cell-based; in short: as §1
[3] = biological target: Delta-type opioid receptor (Homo sapiens, UniProt P41143); assay: Displacement of [125I]IOXY from human recombinant delta opioid receptor expressed in CHO cells; assay type: cell-based; in short: as §1
[4] = biological target: T1, Mu-type opioid receptor; assay: Binding affinity to mu opioid receptor

T1 sequence (P35372 whole entry): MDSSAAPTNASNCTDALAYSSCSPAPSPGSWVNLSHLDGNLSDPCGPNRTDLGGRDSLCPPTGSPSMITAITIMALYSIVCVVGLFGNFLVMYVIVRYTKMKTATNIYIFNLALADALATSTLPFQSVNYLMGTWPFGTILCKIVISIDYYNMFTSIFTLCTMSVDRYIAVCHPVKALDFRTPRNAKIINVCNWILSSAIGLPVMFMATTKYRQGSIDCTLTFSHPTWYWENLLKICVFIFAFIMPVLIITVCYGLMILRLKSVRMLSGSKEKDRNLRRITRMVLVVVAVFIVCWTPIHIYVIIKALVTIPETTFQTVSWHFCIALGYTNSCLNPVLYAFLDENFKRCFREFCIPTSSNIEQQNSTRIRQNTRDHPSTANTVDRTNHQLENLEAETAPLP
Chain of Kappa-type opioid receptor (P41145 whole entry): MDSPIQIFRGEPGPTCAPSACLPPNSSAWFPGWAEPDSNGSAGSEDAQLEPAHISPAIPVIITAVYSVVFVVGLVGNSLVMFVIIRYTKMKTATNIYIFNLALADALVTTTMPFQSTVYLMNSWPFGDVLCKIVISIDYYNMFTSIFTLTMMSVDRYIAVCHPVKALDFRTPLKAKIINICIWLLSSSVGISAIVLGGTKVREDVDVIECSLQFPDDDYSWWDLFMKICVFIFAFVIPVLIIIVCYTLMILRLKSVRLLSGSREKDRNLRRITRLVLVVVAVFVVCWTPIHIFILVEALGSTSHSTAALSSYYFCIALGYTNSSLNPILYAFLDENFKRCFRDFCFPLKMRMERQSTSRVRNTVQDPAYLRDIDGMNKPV
Chain of Delta-type opioid receptor (P41143 whole entry): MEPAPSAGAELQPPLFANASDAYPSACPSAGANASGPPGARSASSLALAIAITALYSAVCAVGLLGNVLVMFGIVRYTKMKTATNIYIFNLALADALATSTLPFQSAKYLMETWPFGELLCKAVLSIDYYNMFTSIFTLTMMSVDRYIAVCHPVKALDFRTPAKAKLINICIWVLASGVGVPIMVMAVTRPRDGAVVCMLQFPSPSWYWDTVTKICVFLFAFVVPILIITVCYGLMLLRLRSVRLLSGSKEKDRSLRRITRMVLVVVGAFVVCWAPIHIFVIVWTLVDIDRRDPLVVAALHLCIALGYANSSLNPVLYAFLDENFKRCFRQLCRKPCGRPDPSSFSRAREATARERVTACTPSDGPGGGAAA

Compound	Ki [1]	Ki [2]	Ki [3]	Ki [4]
Oc1ccc2c(c1)[C@]13CCC[C@H](C1)N(CCc1ccccc1)C[C@@H]3O2 (relative stereo)	1220 nM	560 nM	2530 nM	
Oc1cccc2c1O[C@@H]1[C@@H]3CCC[C@]21CCN3CCc1ccccc1				7 nM
